Measured values published in ChEMBL document CHEMBL1139977, “Synthesis and RET protein kinase inhibitory activity of 3-arylureidobenzylidene-indolin-2-ones” (Bioorg Med Chem Lett, 2007).
Activity calls are given as the source filed them. No cut-off for these calls is given here.

Tests used:
[1] = test system: NIH3T3MEN2A; experiment: Reversion of RET C634R mutant oncogene-transformed morphologic phenotype of mouse NIH3T3MEN2A cells at 10 uM after 72 hrs; assay type: functional, cell-based
[2] = Antiproliferative activity against RET C634R mutant oncogene-transformed mouse NIH3T3MEN2A after 72 hrs; assay type: functional
In short: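 Cells kept at 37 °C in 10% CO2 in DMEM. NIH3T3MEN2A were grown with 5% serum; parental NIH3T3 and NIH3T3H-RAS with 10% calf serum. Compounds were dissolved in DMSO and diluted in medium to 0.5% solvent final.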

[3] = test system: NIH3T3; experiment: Antiproliferative activity against mouse NIH3T3 after 72 hrs; conditions: NIH3T3, 72 h
[4] = test system: NIH3T3; experiment: Antiproliferative activity against H-RAS transformed mouse NIH3T3 cells after 72 hrs; conditions: NIH3T3, 72 h
[5] = target: T1, Proto-oncogene tyrosine-protein kinase receptor Ret (Homo sapiens, UniProt P07949); experiment: Inhibition of RET in mouse NIH3T3MEN2A cells up to 3 uM; assay type: cell-based
T1 sequence (P07949 whole entry): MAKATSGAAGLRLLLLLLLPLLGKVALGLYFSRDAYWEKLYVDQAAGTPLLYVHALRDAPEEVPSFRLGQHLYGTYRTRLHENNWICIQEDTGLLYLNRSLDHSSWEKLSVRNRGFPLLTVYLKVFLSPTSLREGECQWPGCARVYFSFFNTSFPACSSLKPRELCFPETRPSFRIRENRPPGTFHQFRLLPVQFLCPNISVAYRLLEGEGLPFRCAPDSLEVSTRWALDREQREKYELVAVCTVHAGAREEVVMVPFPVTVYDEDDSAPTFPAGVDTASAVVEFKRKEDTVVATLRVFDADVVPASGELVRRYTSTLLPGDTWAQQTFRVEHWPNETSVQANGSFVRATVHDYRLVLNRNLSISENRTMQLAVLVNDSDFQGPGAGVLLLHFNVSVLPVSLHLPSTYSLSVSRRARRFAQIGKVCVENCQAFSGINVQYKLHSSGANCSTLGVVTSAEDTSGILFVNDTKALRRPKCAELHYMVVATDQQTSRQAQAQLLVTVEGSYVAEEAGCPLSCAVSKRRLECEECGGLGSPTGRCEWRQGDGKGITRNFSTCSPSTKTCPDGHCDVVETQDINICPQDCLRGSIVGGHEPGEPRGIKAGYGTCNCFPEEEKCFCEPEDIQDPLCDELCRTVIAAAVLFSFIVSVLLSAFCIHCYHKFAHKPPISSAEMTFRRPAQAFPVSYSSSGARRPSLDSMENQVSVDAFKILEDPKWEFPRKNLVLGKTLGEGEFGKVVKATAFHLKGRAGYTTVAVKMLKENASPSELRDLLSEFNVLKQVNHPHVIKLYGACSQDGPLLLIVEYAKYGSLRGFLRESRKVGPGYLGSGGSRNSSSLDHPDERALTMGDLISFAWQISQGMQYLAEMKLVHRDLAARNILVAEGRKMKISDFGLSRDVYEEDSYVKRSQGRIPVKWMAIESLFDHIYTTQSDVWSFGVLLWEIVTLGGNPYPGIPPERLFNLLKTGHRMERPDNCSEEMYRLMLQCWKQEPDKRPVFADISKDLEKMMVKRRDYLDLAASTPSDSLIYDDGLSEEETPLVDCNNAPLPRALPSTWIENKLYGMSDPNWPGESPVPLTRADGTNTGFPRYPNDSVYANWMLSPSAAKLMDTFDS
In short: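 NIH3T3MEN2A cells (DMEM with 5% serum, 37 °C, 10% CO2) were exposed to vehicle or a range of concentrations for 24 h, with DMSO at 0.5% final. Whole-cell lysates were Western blotted for Ret autophosphorylation with anti-pTyr (4G10) and anti-pRet-Tyr1062 antibodies, and Ret protein expression was also probed.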

[6] = target: T1, Proto-oncogene tyrosine-protein kinase receptor Ret; experiment: Inhibition of RET in mouse NIH3T3MEN2A cells; assay type: cell-based

SMILES	Activity [1]	IC50 [2] [µM]	IC50 [3] [µM]	IC50 [4] [µM]	Activity [5]	IC50 [6] [nM]
COc1ccc(NC(=O)Nc2ccc(/C=C3/C(=O)Nc4cc(OC)c(OC)cc43)cc2)cc1	Active	3.6	14.7	12.3		
COc1cc2c(cc1OC)/C(=C\c1ccc(NC(=O)Nc3ccccc3)cc1)C(=O)N2	Active	4.6	14	8.7		
COc1cc2c(cc1OC)C(Cc1ccc(NC(=O)Nc3ccccc3)cc1)C(=O)N2 (stereo unspecified)	inactive	21.5				
O=C(Nc1ccccc1)Nc1ccc(/C=C2/C(=O)Nc3ccccc32)cc1	inactive	10				
O=C(Nc1ccccc1)Nc1ccc(/C=C2\C(=O)Nc3ccc(Cl)cc32)cc1	inactive	> 40				
COc1cc2c(cc1OC)/C(=C\c1ccc(NC(=O)Nc3ccc4c(c3)OCO4)cc1)C(=O)N2	inactive	19.4				
COc1cc2c(cc1OC)/C(=C\c1ccc(NC(=O)Nc3ccc(F)cc3)cc1)C(=O)N2	inactive	6.1				
COc1cc2c(cc1OC)N(C)C(=O)/C2=C/c1ccc(NC(=O)Nc2ccccc2)cc1	Active	4.1	6.6	5.4	inactive	
O=C(Nc1ccccc1)Nc1ccc(/C=C2\C(=O)N(O)c3ccccc32)cc1	inactive	7.5				
COc1cc2c(cc1OC)/C(=C\c1ccc(O)cc1)C(=O)N2	Active	3.6	16.3	19.7		170
COc1cc2c(cc1OC)/C(=C\c1ccc(NC(=O)Nc3ccncc3)cc1)C(=O)N2	inactive	4.7				
COc1cc2c(cc1OC)/C(=C\c1ccc(C(=O)Nc3ccccc3)cc1)C(=O)N2	inactive	12.2				
COc1cc2c(cc1OC)/C(=C\c1ccc(NC(=O)N3CCN(C)CC3)cc1)C(=O)N2	Active	15.8				> 3000
O=C(Nc1ccccc1)Nc1ccc(/C=C2\C(=O)Nc3ccccc32)cc1	inactive	> 40				
COc1cc2c(cc1OC)/C(=C\c1ccc(NC(=O)Nc3ccc(N(C)C)cc3)cc1)C(=O)N2	inactive	> 40				
